# Laboratory results published in ChEMBL document CHEMBL1128473, “[(Biaryloxy)alkyl]isoxazoles: picornavirus inhibitors” (J Med Chem, 1995).
# Tests used:
# [1] = system: Human rhinovirus sp.; assay: Concentration inhibiting 50% of the serotypes tested to 50% of the viral concentration of untreated controls following 72 hr of exposure; assay type: functional
# In short: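 Tissue culture infectious dose (TCID50) assay against a panel of 10 human rhinovirus serotypes. For each serotype, the viral concentration was compared with untreated controls after 72 h of compound exposure. MIC50 is the compound concentration at which half of the serotypes tested are reduced to 50% of the untreated-control viral concentration.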
# [2] = Metabolic stability expressed as half life values was monitored in vitro liver microsomal assay.; assay type: ADME, Microsome; conditions: liver microsomes
SMILES,MIC50 [1] [µM],half-life [2] [h]
Cc1cc(CCCOc2c(C)cc(-c3ccc(C(F)(F)F)cc3)cc2C)on1,1.7,–
Cc1cc(CCCOc2c(C)cc(-c3ccc(Cl)cc3)cc2C)on1,0.12,–
COc1ccc(-c2cc(C)c(OCCCc3cc(C)no3)c(C)c2)cc1,0.28,–
Cc1cc(CCCOc2c(C)cc(-c3ccc(N(C)C)cc3)cc2C)on1,0.66,–
Cc1cc(CCCOc2c(C)cc(-c3ccccc3)cc2C)on1,0.16,> 3.33
Cc1cc(CCCOc2c(C)cc(-c3ccc(O)cc3)cc2C)on1,0.77,–

# Second part, the compound after the results:
MIC50 [1] [µM],half-life [2] [h],SMILES
0.32,–,Cc1cc(CCCOc2c(C)cc(-c3cccc(F)c3)cc2C)on1
0.35,–,Cc1cc(CCCOc2c(C)cc(-c3cccc([N+](=O)[O-])c3)cc2C)on1
0.27,–,Cc1cc(CCCOc2c(C)cc(-c3cccc(Cl)c3)cc2C)on1
0.23,> 3.33,Cc1cccc(-c2cc(C)c(OCCCc3cc(C)no3)c(C)c2)c1
